# Measurements as given in ChEMBL document CHEMBL4316631, “Anti-inflammatory Potential of Saponins from Aster tataricus via NF-κB/MAPK Activation” (J Nat Prod, 2019).
# What was measured:
# [1] = tested on: RAW264.7; test: Cytotoxicity against mouse RAW264.7 cells assessed as reduction in cell viability at >50 uM measured after 24 hrs by MTT assay; format: cell-based; conditions: raw264.7, 24 h
# [2] = tested on: RAW264.7; test: Anti-inflammatory activity in mouse RAW264.7 cells assessed as inhibition of LPS-induced nitric oxide production preincubated for 30 mins followed by LPS-stimulation and measured after 24 hrs by Griess assay; format: functional, cell-based
# How it was run: (§1)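 RAW 264.7 macrophages stimulated with LPS; NO release quantified. Single-point screen at 50 μM; IC50 derived by nonlinear regression of sigmoidal dose–response curve, reported with 95% confidence intervals. Dexamethasone as positive control.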
# [3] = tested on: RAW264.7; test: Anti-inflammatory activity in mouse RAW264.7 cells assessed as inhibition of LPS-induced nitric oxide production at 50 uM preincubated for 30 mins followed by LPS-stimulation and measured after 24 hrs by Griess assay relative to control; format: functional; how it was run: as §1
IC50 [2] [nM],SMILES,Activity [1],inhibition at 50 µM [3] [%]
> 50000,CC1(C)CC[C@]2(C(=O)O)[C@H](O)C[C@]3(C)C(=CC[C@@H]4[C@@]5(C)C[C@H](O)[C@H](O[C@@H]6O[C@H](CO[C@@H]7OC[C@H](O)[C@H](O)[C@H]7O)[C@@H](O)[C@H](O)[C@H]6O)C(C)(C)[C@@H]5CC[C@]43C)[C@@H]2C1,Non-Toxic,
> 50000,CC1(C)CC[C@]2(C(=O)O[C@@H]3OC[C@@H](O)[C@H](O)[C@H]3O)[C@H](O)C[C@]3(C)C(=CC[C@@H]4[C@@]5(C)C[C@H](O)[C@H](O[C@@H]6O[C@H](CO[C@@H]7OC[C@H](O)[C@H](O)[C@H]7O)[C@@H](O)[C@H](O)[C@H]6O)C(C)(C)[C@@H]5CC[C@]43C)[C@@H]2C1,Non-Toxic,
2100,C[C@@H]1O[C@@H](O[C@H]2[C@H](OC(=O)[C@]34CCC(C)(C)C[C@H]3C3=CC[C@@H]5[C@@]6(C)CC[C@H](O[C@@H]7O[C@H](CO[C@@H]8OC[C@H](O)[C@H](O)[C@H]8O)[C@@H](O)[C@H](O)[C@H]7O)C(C)(C)[C@@H]6CC[C@@]5(C)[C@]3(C)C[C@H]4O)OC[C@@H](O)[C@@H]2O)[C@H](O)[C@H](O)[C@H]1O[C@@H]1OC[C@H](O)[C@H](O[C@@H]2OC[C@@H](O)[C@H](O)[C@H]2O)[C@H]1O,,> 50
42100,C[C@@H]1O[C@@H](O[C@@H]2[C@@H](O[C@@H]3O[C@@H](C)[C@H](O[C@@H]4OC[C@@H](O)[C@H](O)[C@H]4O)[C@@H](O[C@@H]4OC[C@](O)(CO)[C@H]4O)[C@H]3O)[C@H](OC(=O)[C@]34CCC(C)(C)C[C@H]3C3=CC[C@@H]5[C@@]6(C)C[C@H](O)[C@H](O[C@@H]7O[C@H](CO[C@@H]8OC[C@H](O)[C@H](O)[C@H]8O)[C@@H](O)[C@H](O)[C@H]7O)C(C)(C)[C@@H]6CC[C@@]5(C)[C@]3(C)CC4)OC[C@H]2O)[C@H](O)[C@H](O)[C@H]1O,,> 50
2700,C[C@@H]1O[C@@H](O[C@@H]2[C@@H](O)[C@H](O[C@@H]3[C@@H](O[C@@H]4OC[C@](O)(CO)[C@H]4O)[C@@H](O)[C@H](O[C@H]4[C@H](OC(=O)[C@]56CCC(C)(C)C[C@H]5C5=CC[C@@H]7[C@@]8(C)C[C@H](O)[C@H](O[C@@H]9O[C@H](CO[C@@H]%10OC[C@H](O)[C@H](O)[C@H]%10O)[C@@H](O)[C@H](O)[C@H]9O)C(C)(C)[C@@H]8CC[C@@]7(C)[C@]5(C)C[C@H]6O)OC[C@@H](O)[C@@H]4O)O[C@H]3C)OC[C@@H]2O)[C@H](O)[C@H](O)[C@H]1O,,> 50
> 50000,C[C@@H]1O[C@@H](O[C@H]2[C@H](OC(=O)[C@]34CCC(C)(C)C[C@H]3C3=CC[C@@H]5[C@@]6(C)C[C@H](O)[C@H](O[C@@H]7O[C@H](CO[C@@H]8OC[C@H](O)[C@H](O)[C@H]8O)[C@@H](O)[C@H](O)[C@H]7O)C(C)(C)[C@@H]6CC[C@@]5(C)[C@]3(C)CC4)OC[C@@H](O)[C@@H]2O)[C@H](O)[C@H](O[C@@H]2OC[C@](O)(CO)[C@H]2O)[C@H]1O[C@@H]1OC[C@@H](O)[C@H](O)[C@H]1O,Non-Toxic,
10,C[C@@H]1C[C@H]2[C@@H]3CCC4=CC(=O)C=C[C@]4(C)[C@@]3(F)[C@@H](O)C[C@]2(C)[C@@]1(O)C(=O)CO [DEXAMETHASONE],,
